# A selection: hits, their analogues and other compounds. The true share with any hit is near 2.3%.
# DDE Tn7 FP inh: disrupts Tn7 cyclic peptide binding to fibrin D-Dimer-E complex; FP displacement of FITC-Tn7 peptide from fibrin DD(E); 0% = median of compound wells per plate; inhibition, % at 8.3 µM; P02675; 370,000 tested, 0.13% active;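 active = inhibition above the mean of compounds falling within the control limits plus 3 SD of them, cut at about 14% in these data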
#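 system = human fibrin DD(E) protein | quantity = DD(E) 2 µM final | medium = Tris/NaCl/CaCl2 buffer, pH 7.8 | also added = labelled Tn7 tracer, 0.1 µM | compound dosing = single point at 8.3 µM | timing = compound with protein 10 min, then 3 h after probe, room temperature | signal = FP measurement | benchmarks = Aha-Tn7 high control | repeats = one replicate per compound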
# ADAM17 inh: inhibits human ADAM17. P78536. recombinant ADAM17, EDANS/DABCYL FRET peptide cleavage. inhibition, % at 6.95 µM. 370,000 tested, 0.83% active. AID 720648;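 active = inhibition above the mean of compounds lying between control limits plus 3 SD, set per campaign, cut at about 8.5% in these data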
# PLCg1 inh: PLC-gamma1 (human) inhibition, primary screen; purified PLC-gamma1, fluorogenic substrate, fluorescence; AID 720700; P19174; inhibition, % at 12.2 µM; 370,000 tested, 0.84% active; in the data active = inhibition above about 9.5%
# Tn6 DDE FP: inhibitors of Tn6 peptide binding to human fibrin DD(E) | inhibition, % at 8.3 µM | Fibrin DD(E) TRITC-Tn6 fluorescence polarization displacement | P02675 | 370,000 tested, 0.21% active | AID 720509;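 active = inhibition above a per-campaign cutoff: mean of compounds within control limits plus 3 SD, cut at about 15% in these data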
# ADAM10 inh: inhibitors of human ADAM10. inhibition, % at 7 µM. 370,000 tested, 0.62% active. O14672. recombinant ADAM10, EDANS/DABCYL FRET peptide cleavage, 3 h;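 active = inhibition above a per-campaign cutoff equal to the mean of compounds falling between control-based bounds plus 3 SD, cut at about 20% in these data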
# PLCb3 inh: inhibitors of human phospholipase C beta3; Q01970; Purified PLC-beta3, fluorogenic substrate, fluorescence; inhibition, % at 12.2 µM; 370,000 tested, 0.18% active
# Target sequence (Q01970 whole entry, looked up): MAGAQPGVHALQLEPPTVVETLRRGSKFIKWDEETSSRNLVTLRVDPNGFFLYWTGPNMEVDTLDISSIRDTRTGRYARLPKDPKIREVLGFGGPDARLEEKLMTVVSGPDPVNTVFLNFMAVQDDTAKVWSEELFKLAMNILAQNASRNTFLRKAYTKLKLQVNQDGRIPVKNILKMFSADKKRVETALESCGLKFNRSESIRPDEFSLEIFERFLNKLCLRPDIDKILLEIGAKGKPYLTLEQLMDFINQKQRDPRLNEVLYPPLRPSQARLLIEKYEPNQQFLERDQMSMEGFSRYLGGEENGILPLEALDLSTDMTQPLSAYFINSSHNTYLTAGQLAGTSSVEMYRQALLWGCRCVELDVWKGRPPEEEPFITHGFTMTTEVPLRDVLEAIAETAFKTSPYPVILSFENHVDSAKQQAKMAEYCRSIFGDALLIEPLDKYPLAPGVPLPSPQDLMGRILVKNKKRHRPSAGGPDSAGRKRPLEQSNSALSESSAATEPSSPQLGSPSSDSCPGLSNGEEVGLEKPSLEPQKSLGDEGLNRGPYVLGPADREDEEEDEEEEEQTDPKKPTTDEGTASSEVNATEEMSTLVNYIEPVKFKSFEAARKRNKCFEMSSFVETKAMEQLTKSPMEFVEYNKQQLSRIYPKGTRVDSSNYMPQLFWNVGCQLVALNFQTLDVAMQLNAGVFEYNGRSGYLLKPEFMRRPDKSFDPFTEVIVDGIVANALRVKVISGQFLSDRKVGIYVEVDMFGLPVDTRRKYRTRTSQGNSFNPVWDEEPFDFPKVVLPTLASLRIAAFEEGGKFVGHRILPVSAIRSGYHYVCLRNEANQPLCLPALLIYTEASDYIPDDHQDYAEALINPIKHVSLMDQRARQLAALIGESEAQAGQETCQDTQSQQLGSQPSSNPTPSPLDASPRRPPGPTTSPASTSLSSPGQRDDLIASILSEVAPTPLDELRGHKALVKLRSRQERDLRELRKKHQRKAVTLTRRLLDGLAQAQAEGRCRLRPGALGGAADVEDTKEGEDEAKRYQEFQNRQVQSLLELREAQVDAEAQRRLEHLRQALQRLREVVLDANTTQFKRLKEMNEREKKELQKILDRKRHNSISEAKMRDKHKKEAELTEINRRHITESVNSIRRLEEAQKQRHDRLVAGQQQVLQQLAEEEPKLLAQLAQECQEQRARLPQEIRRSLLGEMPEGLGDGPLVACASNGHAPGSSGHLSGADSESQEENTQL
# PLCg1 ctr: inhibits human PLC-gamma1 in PLC-beta3 counter-screen; 3,300 tested, 3.1% active; inhibition, % at 12.3 µM; AID 743258; purified PLC-gamma1, fluorogenic substrate, fluorescence; shares compounds with PLCg1 inh; in the data active = inhibition above about 9.5%
# PLCbeta3 conf: human PLC-beta3 inhibition, confirmation; shares compounds with PLCg1 inh; purified PLC-beta3, fluorogenic substrate fluorescence; inhibition, % at 12.3 µM; 3,300 tested, 1% active; AID 743261
# A number is an active result; - = inactive; . = no result given. Rule as the data show it, unless noted: active = inhibition above about 11%; inactive = the rest.
SMILES,DDE Tn7 FP inh,ADAM17 inh,PLCg1 inh,Tn6 DDE FP,ADAM10 inh,PLCb3 inh,PLCg1 ctr,PLCbeta3 conf
COC(=O)C1=C(c2ccccc2OCc2ccccc2)C[C@@H]2CC[C@H]1N2C(=O)NC1CCN(Cc2ccccc2)CC1,-,-,-,-,-,-,.,.
CCC(=NCC1CCCO1)c1c(O)n(-c2ccccc2)c(=O)[nH]c1=O (stereo not drawn),-,-,-,-,-,-,.,.
COC(=O)C1=C(c2ccc(Cl)c(C(F)(F)F)c2)C[C@@H]2CC[C@H]1N2C(=O)N1CCCC1,-,-,-,-,-,-,.,.
C=C(C)CSc1nnc([C@@H](N)Cc2ccccc2)o1,-,-,-,-,-,-,.,.
CC(=NCCCN1CCOCC1)c1c(O)[nH]c(=O)[nH]c1=O,-,-,15.1,-,-,-,-,-
COC(=O)C1=C(c2ccc(OC(F)(F)F)cc2)C[C@@H]2CC[C@H]1N2C(=O)N1CCCC1,-,-,12,-,-,-,-,-
Cc1oc(-c2ccccc2Cl)nc1CN1C(=O)CN=C(c2ccccc2)c2ccccc21,-,-,9.6,-,-,11,-,-
O=C(c1ccccc1F)c1cn(CC(=O)N2CCCC2)c2ccccc12,-,-,-,-,-,-,.,.
O=[N+]([O-])c1ccc(C(c2ccc([N+](=O)[O-])cc2)c2ccc([N+](=O)[O-])cc2)cc1,-,-,-,-,-,-,.,.
COC(=O)c1c(C)n(Cc2ccc3c(c2)OCO3)c2ccc(O)cc12,-,-,11,-,-,-,-,-
Cc1ccc(OC(=O)N(C)C[C@@H]2OCc3cnnn3CCCC(=O)N([C@@H](C)CO)C[C@@H]2C)cc1,-,-,-,-,-,-,.,.
CCCCC(=O)N/N=C/c1c(O)n(CCCC)c(=S)[nH]c1=O,-,-,-,-,-,-,.,.
CCOC(=O)[C@]12Cc3cc4ccccc4cc3[C@H]1N(Cc1ccccc1)C(=O)c1ccccc12,-,-,-,-,-,-,.,.
COc1ccccc1-n1c(CNCC2CCCO2)nc2ccccc2c1=O (stereo not drawn),-,-,12.8,-,-,11.2,9.6,-
Cc1cc(C)n2nc(SC(C)C(=O)N3CCC4(CC3)OCCO4)nc2n1 (stereo not drawn),-,-,11.8,-,-,-,-,-
CCCCC1(CCC)C(=O)NC(=S)NC1=O,-,-,-,-,-,-,.,.
CCN1CCC2(CC1)NC(CO)(CO)CO2,-,-,10.6,-,-,-,-,-
COC(=O)C1=C(c2ccccc2OCc2ccccc2)C[C@@H]2CC[C@H]1N2C(=O)NCc1ccc(C(F)(F)F)cc1,-,-,-,-,-,-,.,.
CC1(C)CC(n2[nH]c(=O)c3c2NC(=O)CSC3c2ccccc2)CCO1 (stereo not drawn),-,-,16.6,-,-,-,-,-
CCCCn1c(O)c(C(CC)=NCCc2ccccc2)c(=O)[nH]c1=O,-,-,9.9,-,-,-,-,-
Cc1cccc(C)c1OP(N)(=O)Oc1c(C)cccc1C,-,-,9.6,-,-,-,-,-
Cn1cnc([N+](=O)[O-])c1Sc1ccc([N+](=O)[O-])cc1,-,-,-,-,-,11.0,-,-
CCCCN(Cc1ccccc1)C1CCN(CCc2ccccc2)CC1,-,-,12.9,-,-,-,-,-
O=c1oc2ccccc2c(O)c1[C@H]1c2ccc(O)cc2Oc2c1c(=O)oc1ccccc21,-,-,-,-,-,-,.,.
CCOC(=O)[C@]12Cc3ccc4ccccc4c3[C@H]1N(Cc1ccccc1)C(=O)c1ccccc12,-,-,10.6,-,-,-,-,-
SMILES,DDE Tn7 FP inh,ADAM17 inh,PLCg1 inh,Tn6 DDE FP,ADAM10 inh,PLCb3 inh,PLCg1 ctr,PLCbeta3 conf
O=C(COc1ccccc1)N1CCN(Cc2c[nH]c3ccccc23)CC1,-,-,10.8,-,-,-,-,-
CC(=O)N1Cc2cnnn2-c2ccccc2C1C#N (stereo not drawn),-,-,-,-,-,-,.,.
C=C1[C@H]2CC[C@H]3[C@]4(C)C[C@H](O[C@@H]5OC(CO)[C@@H](OSOOO)[C@H](OS(=O)(=O)O)[C@H]5OC(=O)CC(C)C)C[C@@H](C(=O)O)[C@H]4CC[C@]3(C2)[C@H]1O (stereo partly drawn),-,-,-,-,-,11.9,-,-
O=C1CN=C(c2ccc(Br)cc2)c2c(sc3c2CCCC3)N1CCN1CCCCC1,-,-,-,-,-,-,.,.
COC(=O)C1=C(c2cccc(OCc3ccccc3)c2)C[C@@H]2CC[C@H]1N2C(=O)NC1CCN(Cc2ccccc2)CC1,-,-,11.8,-,-,-,-,-
CCOC(=O)c1c(C)n(Cc2ccc3c(c2)OCO3)c2ccc(O)cc12,-,-,-,-,-,-,.,.
CN(C)CP(=O)(O)CN(C)C=O,-,-,-,-,-,12.4,-,-
CSc1ccc(C(=O)C(C)(C)N2CCOCC2)cc1,-,-,10.5,-,-,-,-,-
C=CCC1C(=O)NC(=S)NC1=O,-,-,-,-,-,-,.,.
CCN(CC)S(=O)(=O)c1cccc(N=Nc2c(O)n(CC)c(=S)n(CC)c2=O)c1,-,-,-,-,-,-,.,.
COc1ccc(-c2ccc3c(c2)CN(CC(C)C)Cc2cnnn2-3)cc1,-,-,-,-,-,-,.,.
CCC(=NCC1CCCO1)c1c(O)n(Cc2ccccc2)c(=O)[nH]c1=O (stereo not drawn),-,-,-,-,-,19.7,-,14.7
CCC(=NCc1ccco1)c1c(O)n(C)c(=O)n(C)c1=O,-,-,-,-,-,-,.,.
CCN(CC)C(=O)c1ccc(NC(=O)Nc2ccccc2F)cc1,-,-,-,-,-,-,.,.
CC(=NCc1ccco1)c1c(O)n(C)c(=O)n(C)c1=O,-,-,10.1,-,-,-,-,-
COc1ccc(-c2ccc3c(c2)CN(c2cccc(Cl)c2)Cc2cnnn2-3)cc1,-,-,13.1,-,-,-,-,-
